Measured values taken from publication PMC9486128 (The Journal of Biological Chemistry, 2022).
Residue numbers refer to the chain shown, from its start. Several values for one entry are separate records, joined by “and”; a condition that tells them apart may be missing. Equal entries are not always repeated.

How the values were obtained:
[1] = system: S. mansoni adult worm pairs; assay: Adult worm pairs viability assay; format: cell-based, Schistosoma mansoni; conditions: for reduction of adult worm pairs viability: day 7; for adult worm pairs viability: 24 h
In short: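 Five adult worm pairs per sample were held in complete DMEM. Test compound was added once at 10, 20 or 50 μM, with no medium addition or replacement, against a DMSO vehicle control. Worms were scored 0–3 daily under a stereomicroscope for 7 days. The sample score was the sum of worm scores divided by worm number, expressed as percent relative to DMSO. Three experiments were run.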

[2] = biological target: T1, SmHDAC8 (Schistosoma mansoni, UniProt A5H660); assay: Binding to SmHDAC8 by quenching of intrinsic fluorescence
T1 sequence (A5H660 1-440): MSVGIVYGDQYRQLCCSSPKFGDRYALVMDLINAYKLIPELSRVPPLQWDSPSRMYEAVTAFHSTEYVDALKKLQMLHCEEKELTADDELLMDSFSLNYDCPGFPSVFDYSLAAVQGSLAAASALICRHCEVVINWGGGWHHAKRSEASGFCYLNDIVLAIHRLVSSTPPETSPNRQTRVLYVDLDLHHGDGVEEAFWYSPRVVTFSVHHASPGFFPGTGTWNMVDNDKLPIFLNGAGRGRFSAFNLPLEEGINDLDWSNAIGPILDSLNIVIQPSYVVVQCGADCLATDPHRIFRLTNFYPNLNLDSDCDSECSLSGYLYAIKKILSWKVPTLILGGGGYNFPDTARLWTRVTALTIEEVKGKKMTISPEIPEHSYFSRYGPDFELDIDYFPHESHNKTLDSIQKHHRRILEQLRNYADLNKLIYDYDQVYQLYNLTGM
In short: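 Recombinant His6-tagged SmHDAC8 was expressed in E. coli BL21(DE3) and used at 0.125 μM in 50 mM Tris pH 8.0, 150 mM KCl, 100 μM DTT. It was titrated with test compound from 1.6 nM to 125 μM, with 5 min stirred equilibration per addition at 25 °C. Intrinsic fluorescence quenching was read at 340 nm (excitation 280 nm), averaging 4–5 accumulations. Ki came from a quadratic 1:1 binding fit.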

[3] = system: S. mansoni larvae (schistosomula); assay: ATP-based luminescence viability assay on schistosomula; format: cell-based, Schistosoma mansoni; conditions: 72 h incubation, normalized to DMSO and gambogic acid 10 μM
In short: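 Schistosomula of a Puerto Rican strain were made by mechanical transformation of cercariae and purified on a Percoll gradient. They were exposed at 150 per well in phenol-red-free DMEM to test compound in DMSO for 72 h at 37 °C, 5% CO2. CellTiterGlo luminescence was read after 30 min. Three independent experiments were run. LD50 came from a variable-slope log(inhibitor) versus normalized response fit.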

[4] = biological target: T1, SmHDAC8; assay: SmHDAC8 enzymatic activity inhibition; format: biochemical; conditions: for enhancement in potency toward SmHDAC8: NF2883 with respect to NF2453, NF2889 with respect to NF2452
[5] = biological target: T2, hHDAC8 (Homo sapiens, UniProt Q9BY41); assay: hHDAC8 enzymatic activity inhibition; format: biochemical; conditions: for enhancement in potency toward hHDAC8: NF2883 with respect to NF2453, NF2889 with respect to NF2452
T2 sequence (Q9BY41 1-377): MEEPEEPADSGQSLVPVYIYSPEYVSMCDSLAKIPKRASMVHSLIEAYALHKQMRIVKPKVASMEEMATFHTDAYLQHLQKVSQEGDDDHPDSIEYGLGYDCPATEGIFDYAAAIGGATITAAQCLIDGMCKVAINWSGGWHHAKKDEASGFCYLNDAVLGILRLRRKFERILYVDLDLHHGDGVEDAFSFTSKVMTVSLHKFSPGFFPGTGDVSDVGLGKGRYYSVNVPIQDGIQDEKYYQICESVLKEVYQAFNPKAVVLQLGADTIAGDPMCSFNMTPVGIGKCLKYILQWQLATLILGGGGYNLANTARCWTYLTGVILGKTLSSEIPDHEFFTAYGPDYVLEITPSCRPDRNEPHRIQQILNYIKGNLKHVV

[6] = biological target: T3, SmHDAC8 WT (Schistosoma mansoni, UniProt A5H660); assay: Steady-state enzyme kinetics of SmHDAC8 with fixed inhibitor concentration; format: biochemical; conditions: for type of inhibition of SmHDAC8: from steady-state kinetics and IC50 at different substrate concentrations
T3 sequence (A5H660 1-440): T1 sequence (A5H660 1-440)
In short: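 SmHDAC8 (0.425 μM) was preincubated 15 min at 25 °C with DMSO, 5 μM or 1 μM test compound. Timed aliquots were quenched with TSA/trypsin. Initial rates came from product versus time via standard curve and were fitted to Michaelis–Menten. Two to four independent experiments were run.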

[7] = biological target: T4, WT SmHDAC8 (Schistosoma mansoni, UniProt A5H660); assay: Fluorescence emission spectra of WT SmHDAC8 with inhibitors; format: binding; conditions: inhibitor 25 μM, excitation 280 and 298 nm
T4 sequence (A5H660 1-440): T1 sequence (A5H660 1-440)
In short: (§1)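 WT SmHDAC8 or the W198A mutant (made by site-directed mutagenesis and expressed in E. coli) was used at 0.125 μM in 10 mM Tris pH 8.0, 150 mM KCl, 5 mM DTT. Protein was preincubated 15 min at 25 °C with 25 μM test compound, with a DMSO reference and enzyme-free blanks. Emission spectra were recorded after 280 and 298 nm excitation, averaging 4–5 accumulations. Some runs included 2 mM Na/K-tartrate.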

[8] = biological target: T5, SmHDAC8 W198A mutant (Schistosoma mansoni, UniProt A5H660, W198A); assay: Fluorescence emission spectra of SmHDAC8 W198A mutant with inhibitors; format: binding; conditions: inhibitor 25 μM, excitation 280 and 298 nm
T5 sequence (A5H660 1-440 W198A): T1 sequence (A5H660 1-440) with W198A
In short: as §1

[9] = biological target: T2, hHDAC8; assay: Steady-state enzyme kinetics of hHDAC8 with fixed inhibitor concentration; format: biochemical; conditions: for type of inhibition of hHDAC8: from steady-state kinetics
In short: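 Commercial recombinant human HDAC8 from the Fluor-de-Lys kit was run with varied Fluor-de-Lys acetylated peptide-AMC substrate. Reactions contained vehicle or a fixed test compound concentration. Steady-state parameters came from Michaelis–Menten nonlinear regression.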

[10] = system: acetylation of lysine residues within histone proteins of S. mansoni adult worm pairs; assay: Histone K-acetylation Western blot on adult worm pairs; format: cell-based, Schistosoma mansoni
In short: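 Ten adult worm pairs were treated 24 or 72 h with test compound at concentrations taken from viability curves. Positive controls were TSA 1 μM and a reference HDAC inhibitor 20 μM; DMSO was the negative control. Lysis buffer contained 5 mM sodium butyrate. Histone-enriched fractions were run on 15% SDS-PAGE and blotted with anti-acetyl-lysine (1:4000) and anti-α-tubulin (1:5000), with Ponceau calibration. Acetyl-lysine densitometry was normalized to tubulin, then to DMSO.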

SMILES	reduction of adult worm pairs viability ([1]; 10 μM)	reduction of adult worm pairs viability ([1]; 20 μM)	adult worm pairs viability ([1]; 50 μM)	Ki [2]	LD50 on schistosomula [3]	enhancement in potency toward SmHDAC8 [4]	IC50 [5]	enhancement in potency toward hHDAC8 [5]	type of inhibition of SmHDAC8 [6]	fluorescence signal of WT SmHDAC8 with respect to control [7]	fluorescence signal of SmHDAC8 W198A mutant with respect to control [8]	type of inhibition of hHDAC8 [9]	other results
CN1CCC2(CC1)c1ccccc1N(Cc1ccc(C(=O)NO)s1)C2c1ccc(Cl)cc1 (stereo not drawn) [NF2883, 5-((2-(4-chlorophenyl)-1′-methylspiro[indoline-3,4′-piperidin]-1-yl)methyl)-N-hydroxythiophene-2-carboxamide]	50%	almost complete death	immediate loss of viability	0.13 ± 0.05 µM	26.2 ± 1.1 µM	about 20 fold	0.16 ± 0.02 µM	about 20 fold	–	–	–	–	–
O=C(NO)c1ccc(Cn2c3c(c4cc(Br)ccc42)SC(c2ccccc2)C3)s1 (stereo not drawn) [NF2886, 5-((7-Bromo-2-phenyl-2,3-dihydro-4H-thieno[3,2-b]indol-4-yl)methyl)-N-hydroxythiophene-2-carboxamide]	ineffective	~50%	–	9.7 ± 7.2 µM	~60 µM and 59.9 ± 4.9 µM	–	3.14 ± 0.57 µM	–	competitive inhibitor	quenched	quenching	competitive	reduction of adult worm pairs viability ([1]; 50 μM): ~50%; kcat ([6]; SmHDAC8 with 5 μM NF2886): 0.017 ± 0.003 s⁻¹; increment of KM versus vehicle ([6]; SmHDAC8 with 5 μM inhibitor): > 3 fold; increase of IC50 with 150 μM substrate versus 50 μM ([4]; SmHDAC8): ~2 fold; kcat ([9]; hHDAC8 with 5 μM NF2886): 0.012 ± 0.004 s⁻¹
CN1CCC2(CC1)c1ccccc1N(Cc1ccc(C(=O)NO)s1)C2c1cccc(Cl)c1 (stereo not drawn) [NF2889, 5-((2-(3-Chlorophenyl)-1′-methylspiro[indoline-3,4′-piperidin]-1-yl)methyl)-N-hydroxythiophene-2-carboxamide]	50%	almost complete death	immediate loss of viability	0.6 ± 0.2 µM	26.2 ± 1.6 µM	6 fold	1.32 ± 0.07 µM	2 fold	mixed-type inhibition	quenched	no quenching	competitive	kcat ([6]; SmHDAC8 with 1 μM NF2889): 0.007 ± 0.003 s⁻¹; increase of lysine acetylation signal versus DMSO ([10]; 5 μM for 72 h): 11 fold; increase of lysine acetylation signal versus DMSO ([10]; 10 μM for 24 h): 6.5 fold; kcat ([9]; hHDAC8 with 2 μM NF2889): 0.011 ± 0.005 s⁻¹
CC(/C=C/C(=O)NO)=C\[C@@H](C)C(=O)c1ccc(N(C)C)cc1 [TSA, Trichostatin A, reference compound]	–	–	–	–	–	–	–	–	–	–	–	–	increase of K-acetylation to tubulin ratio versus control ([10]; 1 μM, positive control): About 10 fold
